Sampled rows, rich in hits. Any-hit rate of the full collection: about 2.3%.
V1R ag counter = V1a receptor agonism, counter-screen for OXTR agonists; CHO-V1R cells, Fluo-8 calcium fluorescence, agonist mode; 0% DMSO, 100% 3 nM vasopressin; activation, % at 3 µM; hit rate 0.25% among 320,000; AID 2797;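 active means activation above the mean activation of all tested compounds plus 3 SD, per screening run, cut at about 20% in these data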;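 further: signal is peak over basal fluorescence ratio across a 100 second FLIPR read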
Target sequence (P37288 whole entry, looked up): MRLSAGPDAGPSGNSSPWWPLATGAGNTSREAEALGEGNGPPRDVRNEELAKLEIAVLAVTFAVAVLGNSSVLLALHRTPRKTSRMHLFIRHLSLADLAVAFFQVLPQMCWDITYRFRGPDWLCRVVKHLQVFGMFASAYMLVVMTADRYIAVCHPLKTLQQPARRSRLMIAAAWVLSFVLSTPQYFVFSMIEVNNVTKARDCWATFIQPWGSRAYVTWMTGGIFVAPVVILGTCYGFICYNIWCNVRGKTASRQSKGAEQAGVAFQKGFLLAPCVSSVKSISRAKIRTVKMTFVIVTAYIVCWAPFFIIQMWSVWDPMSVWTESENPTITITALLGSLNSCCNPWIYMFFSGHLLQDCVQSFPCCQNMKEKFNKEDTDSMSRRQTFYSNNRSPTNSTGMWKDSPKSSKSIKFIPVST
OXTR potentiate = potentiators of human oxytocin receptor | P30559 | CHO-OTR cells, Fluo-8 calcium fluorescence, potentiator mode; 0% = oxytocin EC15, 100% = EC100 | activation, % at 3 µM | hit rate 0.061% among 320,000;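 active means activation above that plate's cutoff, the mean activation of tested compounds plus 3 SD, cut at about 6.6% in these data, passing the limit was not always enough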;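 further: 100% uses oxytocin at 75 nM as the full agonist control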
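Measured by – Fluo-8 calcium dye fluorescence · Test system – human OTR in CHO cells · Dosing – one concentration, 3.0 µM compound · Controls – EC15 oxytocin alone as 0%, 75 nM oxytocin as 100% · Evaluation – normalized max/min fluorescence ratio, % activation · Timing – 6 min pre-incubation, 100 s read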
TAAR1 ag = human TAAR1 agonism; Q96RJ0; CHO RD-HGA16 TAAR1, Fluo-8 calcium fluorescence; vehicle wells 0%, saturating PEA agonist 100%; activation, % at 3 µM; hit rate 0.99% among 360,000;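 active means activation above the mean activation of all test compounds in the run plus 3 SD, cut at about 38% in these data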
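System: CHO-derived RD-HGA16 cells with stable Gα16 and human TAAR1 / Times: 17-24 h plating, Fluo-8 75 min 37 °C, 30 min RT / Technique: calcium-sensitive Fluo-8 signal, excitation 470-495, emission 515-575 nm / Measure: % activation relative to PEA EC100 response / Benchmarks: DMSO and PEA EC100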
OXTR ag = agonists of human oxytocin receptor | P30559 | CHO-OTR cells, Fluo-8 calcium fluorescence; normalized: DMSO 0%, oxytocin 100% | activation, % at 3 µM | hit rate 0.32% among 320,000 | AID 2435;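 active means activation above the mean of all tested compounds plus 3 SD, cutoff set per screening run, cut at about 20% in these data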;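 further: peak over basal fluorescence ratio from a 100 s FLIPR kinetic read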
TAAR1 antagonist = human TAAR1 antagonism; Q96RJ0; CHO RD-HGA16 TAAR1, Fluo-8 calcium fluorescence, antagonist; inhibition, % at 3 µM; hit rate 1.5% among 360,000;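 active means inhibition above a per-plate cutoff, the mean inhibition of test compounds on that plate plus 3 SD, cut at about 49% in these data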;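 further: 0% = DMSO plus EC80 beta-PEA response and 100% = DMSO alone without agonist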
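System: RD-HGA16 CHO cells with stable hTAAR1 and Gα16 | Probe or stimulus: EC80 β-phenethylamine stimulus | Dosing: 3 µM, single point | Times: Dye loading 75 min at 37 °C, then 30 min room temperature | Measured by: Fluo-8 calcium-sensitive fluorescence | Read-out basis: % inhibition of agonist calcium response | Replicates: n of 1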
TAAR1 nonsel count = nonselective antagonist in TAAR1 antagonist counter-screen. shares compounds with TAAR1 antagonist. counterscreen cell line, calcium fluorescence, antagonist mode. inhibition, % at 3 µM. hit rate 77% among 2,400. AID 651780; in the data active means inhibition above about 22%;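 further: CHO-Ga16 host cells stimulated with ATP at an EC80 level; 0% = agonist EC80 plus vehicle and 100% = vehicle without agonist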
TAAR1 antag conf = confirmation of human TAAR1 antagonists | shares compounds with TAAR1 antagonist | TAAR1-expressing cells, fluorescence antagonist read-out | inhibition, % at 3 µM | hit rate 40% among 2,400 | AID 651785; in the data active means inhibition above about 49%;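 further: CHO-Ga16 host cells challenged with agonist PEA near its EC80; 0% = agonist at EC80 plus vehicle and 100% = vehicle with no agonist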
Ga16 nonsel ag = nonselective Ga16 agonist in TAAR1 antagonist counter-screen | hit rate 18% among 2,400 | Ga16-expressing cells, calcium fluorescence, agonist counterscreen | shares compounds with TAAR1 antagonist | activation, % at 3 µM; in the data active means activation above about 12%;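 further: 0% = vehicle wells and 100% = saturating stimulus response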
TAAR1 ag count = activates human TAAR1 in antagonist counter-screen; shares compounds with TAAR1 antagonist; hTAAR1 cell line, fluorescence activation, agonist mode; activation, % at 3 µM; hit rate 2% among 2,400; AID 651955; in the data active means activation above about 37%;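 further: CHO cells stably expressing TAAR1 with calcium dye readout; 0% = DMSO vehicle and 100% = full agonist response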
* marks the source's active call; other numbers are inactive results; / = not tested or not shown.

SMILES	V1R ag counter	OXTR potentiate	TAAR1 ag	OXTR ag	TAAR1 antagonist	TAAR1 nonsel count	TAAR1 antag conf	Ga16 nonsel ag	TAAR1 ag count
O=C(CN1c2cccc3cccc(c23)S1(=O)=O)N1CCCCC1	0	-3	3	1	9	/	/	/	/
CCOc1ccc2[nH]c3c(NCCc4ccc(OC)c(OC)c4)ncnc3c2c1	-1	0	6	-3	51*	18	31	4	1
CC(C)(C)c1cc(NC(=O)c2ccc(OC3CCCC3)cc2)no1	3	-11	0	-1	51*	25*	31	4	3
COc1cccc(C(C(=O)NCc2ccccc2)N2CCN(CCN3CCOCC3)CC2)c1OC (configuration not stated)	/	/	0	/	-22	/	/	/	/
C=CC[C@@H](Cc1ccc(F)cc1)C(=O)OC[C@@H]1CCCN1C(=O)[C@@H](CC=C)CC(=O)N[C@H](CO)Cc1ccccc1	6	-10	26	3	66*	36*	34	9	9
O=C(Nc1cc(Cl)ccc1Cl)c1ccc(OC(=O)c2ccco2)cc1	1	-1	11	-1	85*	25*	37	3	4
COc1ccc(C(=O)OCC(=O)c2ccco2)cc1[N+](=O)[O-]	/	/	2	/	5	/	/	/	/
O=C1ON=C(c2ccccc2)/C1=C/c1ccc(-c2ccccc2[N+](=O)[O-])o1	0	0	20	1	57*	66*	63*	19*	18
COc1cc(/C=N/Nc2nc(Nc3ccc(C)cc3)nc(-n3nc(C)cc3C)n2)cc(OC)c1OC	-1	-6	10	-1	39	/	/	/	/
CS(=O)(=O)c1ccc(Nc2nc(C(N)c3ccccc3Cl)cs2)cc1 (configuration not stated)	/	/	5	/	-17	/	/	/	/
COc1cccc(N2C(=O)CC(Sc3nc(C)cc(C)n3)C2=O)c1 (configuration not stated)	1	-9	1	0	-11	/	/	/	/
COC(=O)[C@H]1C[C@@H]1[C@H](NC(=O)[C@H]1C[C@@H]1[C@H](NC(=O)OCc1ccccc1)c1ccccc1)c1ccccc1	0	-17	11	0	59*	30*	34	5	1
CC(C)c1ccc(S(=O)(=O)N2CCN(C(=O)CCc3nc4ccccc4c(=O)[nH]3)CC2)cc1	/	/	5	/	6	/	/	/	/
O=[N+]([O-])c1cc(S(=O)(=O)NCc2ccco2)ccc1NN=Cc1ccccn1	/	/	1	/	3	/	/	/	/
O=C(Cc1ccccc1)N/N=C/C=C/c1ccccc1[N+](=O)[O-]	8	-7	1	-2	5	/	/	/	/
C#CCN(C[C@H]1[C@H](OC(=O)NCCCCCC)[C@H](OC(=O)NCCCCCC)CN(C(=O)OC(C)C)N1C(=O)OC(C)C)S(=O)(=O)c1ccc(C)cc1	/	/	1	/	1	/	/	/	/
O=C(Nc1ccccc1N1CCN(C(=O)c2ccccc2)CC1)c1ccc(Cl)cc1	0	0	5	-2	55*	24*	46	5	1
O=C(CN1C(=O)C2CC=CCC2C1=O)Nc1nc(-c2ccc(F)c(F)c2)cs1 (configuration not stated)	4	-8	27	4	73*	31*	55*	14*	19
CCOC(=O)C1CCN(C(=O)CNC(=O)c2nn(-c3ccc(OC)c(Cl)c3)c(=O)c3ccccc23)CC1	-2	-7	13	-2	61*	28*	42	7	6
CCn1nnnc1SCC(=O)Nc1ccc(OC)cc1	0	-12	5	0	18	/	/	/	/
CCCCC(=O)Nc1ccc(C(=O)Nc2ccc(S(=O)(=O)N3CCCC3)cc2)cc1	7	-3	/	5	/	12	/	6	/
O=C1CC(c2ccc(OCCCCCOc3ccc(C4CC(=O)NC4=O)cc3)cc2)C(=O)N1 (configuration not stated)	4	-1	20	3	64*	40*	53*	14*	19
COc1ccc(-c2cc(C(=O)Nc3c(C)n(C)n(-c4ccccc4)c3=O)c3ccccc3n2)c(OC)c1	-1	-4	8	-2	53*	26*	37	7	11
O=C(N/N=C/C=C/c1ccccc1[N+](=O)[O-])c1ccncc1	0	-15	0	0	4	/	/	/	/
O=C(CN(c1ccccc1)S(=O)(=O)c1ccccc1)NCCSc1nc2ccccc2s1	0	-4	14	-1	71*	36*	62*	8	6
SMILES	V1R ag counter	OXTR potentiate	TAAR1 ag	OXTR ag	TAAR1 antagonist	TAAR1 nonsel count	TAAR1 antag conf	Ga16 nonsel ag	TAAR1 ag count
O=c1c2ccccc2nc(COc2ccccc2)n1/N=C/c1ccc(O)cc1O	2	-15	12	0	79*	32*	61*	8	8
O=C(CSc1ccccc1)N/N=C/c1ccccc1O	2	-8	16	2	0	/	/	/	/
C[C@@H]1CN(S(=O)(=O)C(C)(C)C)[C@@H](CCO)/C1=C\CCO	/	/	3	/	-11	/	/	/	/
CSc1c(N(C)C)c(=O)c1=S	/	/	1	/	-3	/	/	/	/
O=C(c1ccccn1)N1CCN(S(=O)(=O)c2ccc3ccccc3c2)CC1	2	-7	2	2	-12	/	/	/	/
COc1ccc2nc(NC(=O)c3ccccc3[N+](=O)[O-])sc2c1	0	-4	-1	4	4	/	/	/	/
COc1ccc(S(=O)(=O)N2CCN(C(=O)c3cc(-c4ccccc4OC)n[nH]3)CC2)cc1	6	-23	10	10	76*	25*	39	8	6
O=C(Nc1cccc(S(=O)(=O)C(F)F)c1)c1ccc(Cl)c(S(=O)(=O)N2CCOCC2)c1	15	-19	35	11	74*	50*	65*	19*	23
COc1ccc(Cl)cc1Nc1cc(C)nc2ncnn12	/	/	1	/	-28	/	/	/	/
COc1ccc2c(c1)OC[C@H]1[C@H]2N2C(=O)c3cc(OC)ccc3NC(=O)[C@@]2(C)[C@H]1c1ccccc1	0	-4	2	0	7	/	/	/	/
O=C(CSc1ccccn1)Nc1cccc(NC(=O)CSc2ccccn2)n1	0	-14	31	3	60*	34*	46	14*	12
CCOC(=O)c1[nH]c2ccc(OC)cc2c1NC(=O)CN1CCN(c2ccccn2)CC1	0	-6	/	0	/	/	/	/	/

Source: PubChem (The Scripps Research Institute Molecular Screening Center)
